Laboratory results as given in ChEMBL document CHEMBL3580554, “Design, synthesis, and anticonvulsant activity of new hybrid compounds derived from 2-(2,5-dioxopyrrolidin-1-yl)propanamides and 2-(2,5-dioxopyrrolidin-1-yl)butanamides” (J Med Chem, 2015).

Assays:
[1] = test system: Mus musculus; assay: Anticonvulsant activity in Swiss mouse assessed as protection against seizures at 300 mg/kg, ip dosed 2 hrs before initiation of maximal electroconvulsions by maximal electroshock test; format: functional
Outline: (§1)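 Mice were dosed i.p. at a fixed 300 or 100 mg/kg (6 Hz: 100 mg/kg only). Protection was then scored against MES, sc PTZ or 6 Hz seizures at pretreatment times of 0.25, 0.5, 1 and 2 h. Groups were four mice, scored as number protected / number tested. This also gives the time course and time of peak effect.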

[2] = test system: Mus musculus; assay: Anticonvulsant activity in Swiss mouse assessed as protection against seizures at 100 mg/kg, ip dosed 2 hrs before initiation of maximal electroconvulsions by maximal electroshock test; format: functional; outline: as §1
[3] = test system: Mus musculus; assay: Anticonvulsant activity in Swiss mouse assessed as protection against seizures at 300 mg/kg, ip dosed 0.25 hrs before pentylenetetrazole challenge by subcutaneous pentylenetetrazole seizure test; format: functional; outline: as §1
[4] = test system: Mus musculus; assay: Anticonvulsant activity in Swiss mouse assessed as protection against seizures at 100 mg/kg, ip dosed 2 hrs before pentylenetetrazole challenge by subcutaneous pentylenetetrazole seizure test; format: functional; outline: as §1
[5] = test system: Mus musculus; assay: Anticonvulsant activity in Swiss mouse model of 6 Hz psychomotor seizure mode assessed as protection against seizures at 100 mg/kg, ip dosed 1 hr before 6 Hz electrical stimulation by 6 Hz test; format: functional; outline: as §1
[6] = species: Mus musculus; assay: Protective index, ratio of neurotoxic TD50 in Swiss mouse by Chimney test to anticonvulsant ED50 in Swiss mouse measured at 0.5 hrs of time to peak effect by maximal electroshock test
Outline: (§2)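 Protective index was calculated as TD50 (chimney test, mouse, i.p.) divided by ED50 from the matching MES, sc PTZ or 6 Hz test, both taken at the time of peak effect.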

[7] = test system: Mus musculus; assay: Anticonvulsant activity in ip dosed Swiss mouse assessed as protection against seizures measured at 0.5 hrs of time to peak effect by maximal electroshock test; format: functional
Outline: (§3)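 Median effective doses (ED50, mg/kg) were determined i.p. in mice at the time of peak effect in the MES, sc PTZ or 6 Hz tests. Only compounds giving at least 50% protection at 100 mg/kg in that test were taken forward.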

[8] = test system: Mus musculus; assay: Anticonvulsant activity in ip dosed Swiss mouse assessed as protection against seizures measured at 0.5 hrs of time to peak effect by subcutaneous pentylenetetrazole seizure test; format: functional; outline: as §3
[9] = test system: Mus musculus; assay: Protective index, ratio of neurotoxic TD50 in Swiss mouse by Chimney test to anticonvulsant ED50 in Swiss mouse measured at 0.5 hrs of time to peak effect by subcutaneous pentylenetetrazole seizure test; format: functional; outline: as §2
[10] = test system: Mus musculus; assay: Anticonvulsant activity in ip dosed Swiss mouse assessed as protection against seizures measured at 1 hr of time to peak effect by maximal electroshock test; format: functional
[11] = Protective index, ratio of neurotoxic TD50 in Swiss mouse by Chimney test to anticonvulsant ED50 in Swiss mouse measured at 1 hr of time to peak effect by 6 Hz test by 6 Hz psychomotor seizure test; format: toxicity; conditions: in vivo, read-out: Ratio TD50/ED50
Outline: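 Neurotoxicity (TD50) estimated in mice i.p. by chimney test for motor coordination impairment; protective index calculated as TD50/ED50 for each seizure model.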

[12] = species: Rattus norvegicus; assay: Inhibition of [3H]BTX binding to sodium channel site 2 in rat cerebral cortex synaptosomes at 500 uM incubated for 60 mins by scintillation counting based radioligand displacement assay; format: subcellular
Outline: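 Synaptoneurosomal preparations from rat cerebral cortex were used. The read-out was inhibition of specific [3H]BTX binding to the voltage-sensitive sodium channel (site 2), expressed as % inhibition of control specific binding. Compounds were tested at 1, 10, 100 and 500 μM. Inhibition above 50% was taken as significant.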

[13] = species: Rattus norvegicus; assay: Inhibition of [125I]omega-conotoxin GVIA binding to N-type calcium channel in rat cerebral cortex synaptosomes at 100 uM incubated for 30 mins by scintillation counting based radioligand displacement assay; format: subcellular
[14] = Toxicity against HEK293 cells assessed as reduction in cell viability after 48 hrs by EZ4U label based assay; conditions: human
Outline: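 HEK-293 human embryonic kidney cells were incubated with compound for 48 h and viability was then measured. Doxorubicin served as standard.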

[15] = Ratio of IC50 for test compound to IC50 for doxorubicin against HEK293 cells assessed as reduction in cell viability after 48 hrs by EZ4U label based assay; conditions: human, read-out: Ratio IC50
[16] = test system: Liver microsome; assay: Drug metabolism in human liver microsomes assessed as metabolite M1 formation at 50 uM in presence of NADPH regeneration system pre-incubated at 37 degC for 5 min and measured 2 hrs after post NADPH system addition by UPLC and LC-MS/MS method; format: ADME
Outline: (§4)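 The compound was incubated 2 h with human liver microsomes. Metabolites were detected by full-scan chromatogram and identified by LC/MS from their [M+H]+ molecular masses.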

[17] = test system: Liver microsome; assay: Drug metabolism in human liver microsomes assessed as metabolite M2 formation at 50 uM in presence of NADPH regeneration system pre-incubated at 37 degC for 5 min and measured 2 hrs after post NADPH system addition by UPLC and LC-MS/MS method; format: ADME; outline: as §4
[18] = test system: Liver microsome; assay: Drug metabolism in human liver microsomes assessed as metabolite M4 formation at 50 uM in presence of NADPH regeneration system pre-incubated at 37 degC for 5 min and measured 2 hrs after post NADPH system addition by UPLC and LC-MS/MS method; format: ADME; outline: as §4

Work on `CC(C(=O)N1CCN(c2cccc(C(F)(F)F)c2)CC1)N1C(=O)CCC1=O` (racemic) yielded an Activity [1] of 100%, an Activity [2] of 0% and an Activity [3] of 100%. The Activity [4] was 75%, the Activity [5] was 100% and the “Ratio TD50/ED50” value [6] was greater than 16.97. The ED50 [7] was 88.4 mg/kg, the ED50 [8] was 59.9 mg/kg and the “Ratio TD50/ED50” value [9] was greater than 25.04. The ED50 [10] was 85.1 mg/kg, the selectivity ratio at 1 h [11] was 23.5 and the inhibition [12] was 62.3%. For the same molecule, the inhibition [13] was 13.9%, the IC50 at 48 h [14] was 50.7 µM and the selectivity ratio at 48 h [15] was 100. The Drug metabolism [16] was “metabolite_detected”, the Drug metabolism [17] was “metabolite_detected” and the Drug metabolism [18] was “metabolite_detected”.
